# Compound activity: PubChem BioAssay, several laboratories
# Shown are actives, neighbours in structure and some others; about 2.6% of the full set was active somewhere.
# T cell modulator = modulates CD8 T cell binding to vesicles. actives 0.068% (n = 330,000). response (vesicle binding), % at 7 µM. 2C CD8+ T cell-vesicle binding, flow cytometry; active compounds read low;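 active = response, share of CD8 T cells binding vesicles, and their 90th percentile fluorescence all below set limits, cut at about 80% in these data, passing the limit was not always enough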;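 note: values below 100% mean blocked vesicle binding to the CD8+ T cells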
#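 incubation = binding step 1.5 h, 37 °C, antibody labelling 20 min, ice | test system = 2C mouse CD8+ T cells | read-out basis = percent CD8+ FL2 mean versus row control | controls = Peptide-free naked vesicles (low) and QL9 vesicles with 0.7% DMSO vehicle (high) | detection = flow cytometry of vesicle-bound cells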
# GRK2 inh = human GRK2 inhibition via aptamer displacement. P25098. bead flow cytometry, FAM-aptamer displacement from GRK2. inhibition of aptamer binding, % at 10 µM. actives 0.59% (n = 330,000);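 active = inhibition of aptamer binding above 40%, roughly 3 SD of noise, on plates passing a quality check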;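 note: median bead fluorescence of bound FAM aptamer so fluorescent compounds give negative values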
# Rce1 inh = blocks yeast Ras-converting enzyme; actives 0.27% (n = 290,000); yeast membranes, quenched prenylated peptide cleavage fluorescence; Q03530; calls only; AID 2563;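 active = fall in fluorescence gain of 50% or more versus controls, with final raw signal at or below 3038400; inconclusive = same 50% fall but final raw signal above 3038400; inactive = fall in fluorescence gain under 50%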
# SKN-1 inh = blocks SKN-1 activity in C. elegans; C. elegans VP596 Pgst-4::GFP/RFP ratio, acrylamide-induced, 24 h; actives 0.49% (n = 360,000); AID 624304; inhibition, % at 21.8 µM;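 active = interference check ratio from 0.5 to 1.5 plus GFP to RFP signal ratio inhibition reaching or exceeding a fixed threshold, cut at about 30% in these data, passing the limit was not always enough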
# Myeloid diff 2 = compounds promoting myeloid differentiation; AID 624256; ER-HoxA9 myeloid progenitors, lysozyme-GFP differentiation, flow cytometry; actives 1% (n = 360,000); calls only at 10 µM;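 active = normalized GFP-positive differentiation at or above the plate's own cutoff, the solvent-only control mean plus 3 SD; inconclusive = no clear call, values can overlap the other calls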;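 note: cells exposed to compound for four days before flow analysis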
# Rin1-Abl PPI inh = inhibitors of human Rin1-Abl protein interaction; TR-FRET Rin1/Abl binding, biochemical; P00519+Q13671; actives 0.4% (n = 360,000); inhibition, % at 7.35 µM; in the data active = inhibition above about 5%, passing the limit was not always enough
# Target sequence (P00519 whole entry, looked up): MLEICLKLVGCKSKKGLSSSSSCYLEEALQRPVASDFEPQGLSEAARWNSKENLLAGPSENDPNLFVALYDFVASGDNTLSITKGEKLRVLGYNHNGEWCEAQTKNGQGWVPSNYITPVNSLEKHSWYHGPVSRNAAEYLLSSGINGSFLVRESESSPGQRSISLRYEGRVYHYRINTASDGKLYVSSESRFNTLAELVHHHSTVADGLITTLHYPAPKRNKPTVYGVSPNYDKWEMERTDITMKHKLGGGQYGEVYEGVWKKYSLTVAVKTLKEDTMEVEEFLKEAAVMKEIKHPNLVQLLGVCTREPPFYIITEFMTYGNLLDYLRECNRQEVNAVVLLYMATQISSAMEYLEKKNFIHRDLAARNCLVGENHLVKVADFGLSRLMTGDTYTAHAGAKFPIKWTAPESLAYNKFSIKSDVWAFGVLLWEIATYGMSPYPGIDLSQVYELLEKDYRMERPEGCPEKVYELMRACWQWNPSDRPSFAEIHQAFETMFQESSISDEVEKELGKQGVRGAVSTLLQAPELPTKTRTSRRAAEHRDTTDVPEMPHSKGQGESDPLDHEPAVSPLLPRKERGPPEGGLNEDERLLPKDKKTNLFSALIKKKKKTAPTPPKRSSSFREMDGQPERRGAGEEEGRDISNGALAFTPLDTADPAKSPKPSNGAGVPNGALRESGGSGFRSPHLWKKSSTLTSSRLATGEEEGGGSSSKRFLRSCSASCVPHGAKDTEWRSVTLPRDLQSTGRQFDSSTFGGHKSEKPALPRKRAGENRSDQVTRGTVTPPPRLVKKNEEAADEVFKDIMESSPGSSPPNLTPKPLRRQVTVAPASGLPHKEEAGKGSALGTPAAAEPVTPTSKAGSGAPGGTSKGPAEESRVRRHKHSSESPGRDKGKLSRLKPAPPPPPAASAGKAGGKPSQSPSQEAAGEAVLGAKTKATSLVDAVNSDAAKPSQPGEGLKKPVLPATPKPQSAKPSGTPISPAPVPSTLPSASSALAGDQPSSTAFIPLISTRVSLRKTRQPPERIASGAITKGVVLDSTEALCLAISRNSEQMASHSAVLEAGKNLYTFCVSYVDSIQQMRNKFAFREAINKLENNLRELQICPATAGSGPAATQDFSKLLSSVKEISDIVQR
# Target sequence (Q13671 whole entry, looked up): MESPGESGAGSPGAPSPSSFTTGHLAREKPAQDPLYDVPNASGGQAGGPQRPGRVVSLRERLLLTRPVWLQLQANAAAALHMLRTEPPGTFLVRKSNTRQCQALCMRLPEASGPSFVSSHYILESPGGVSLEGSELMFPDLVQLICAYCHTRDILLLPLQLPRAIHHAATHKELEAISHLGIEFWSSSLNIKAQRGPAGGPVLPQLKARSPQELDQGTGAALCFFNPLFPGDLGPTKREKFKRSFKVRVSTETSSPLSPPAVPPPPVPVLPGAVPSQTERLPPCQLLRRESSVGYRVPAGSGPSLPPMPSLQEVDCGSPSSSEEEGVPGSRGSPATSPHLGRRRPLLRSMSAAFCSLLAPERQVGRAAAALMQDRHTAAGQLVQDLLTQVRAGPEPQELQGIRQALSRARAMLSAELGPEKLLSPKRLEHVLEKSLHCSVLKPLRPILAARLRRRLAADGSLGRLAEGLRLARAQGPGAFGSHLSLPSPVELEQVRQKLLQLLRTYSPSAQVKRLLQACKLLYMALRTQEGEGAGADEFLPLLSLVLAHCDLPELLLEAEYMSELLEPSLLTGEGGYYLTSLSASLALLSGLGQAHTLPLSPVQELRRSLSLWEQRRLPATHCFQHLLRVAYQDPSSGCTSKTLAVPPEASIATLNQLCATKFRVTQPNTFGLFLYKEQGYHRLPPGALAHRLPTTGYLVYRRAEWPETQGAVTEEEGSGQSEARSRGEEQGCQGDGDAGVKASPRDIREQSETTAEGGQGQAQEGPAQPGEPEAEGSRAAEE
# Hits are given with their value; . = inactive; ? = inconclusive; / = not tested or not shown; + = active, no number.
SMILES,T cell modulator,GRK2 inh,Rce1 inh,SKN-1 inh,Myeloid diff 2,Rin1-Abl PPI inh
O=[N+]([O-])c1cccc(-c2noc(-c3ccco3)n2)c1,.,.,.,53,.,.
Cc1noc(C)c1COC(=O)c1ccc(F)c(S(=O)(=O)N2CCOCC2)c1,.,.,/,.,.,.
O=C(/C(C=Nc1cccc(C(F)(F)F)c1)=C(/O)c1ccco1)C(F)(F)F,.,.,.,.,.,.
COc1ccc(-c2cc(=O)oc3c(C)c(OC(C)C(=O)Nc4ccc(CN5CCOCC5)cc4)ccc23)cc1 (centres undefined),.,.,.,.,+,.
Cc1ccc(S(=O)(=O)N2CCN(C(=O)CNC(=O)c3ccc(Cl)cc3)CC2)cc1,37,.,/,.,.,.
C=CCNc1ncnc2sc(SC)nc12,.,.,.,50,.,.
CN(CC(=O)NCCc1ccc(S(N)(=O)=O)cc1)S(=O)(=O)c1cccc2nsnc12,.,.,.,.,+,.
CC(c1ccccc1)N1C(=O)c2cccnc2C1=O (centres undefined),.,.,.,39,.,.
Cc1c(Cl)cccc1NC(=O)CC1SCCNC1=O (centres undefined),.,.,.,.,.,.
CC12CCC(C(=O)O)(c3nc4cc([N+](=O)[O-])ccc4nc31)C2(C)C (centres undefined),.,.,.,.,.,.
Cn1cnc(CCNC(=O)C[C@H]2CC[C@@H]3[C@H](COC[C@H](O)CN3C(=O)C3CCCC3)O2)c1,/,/,/,.,.,/
CC1(C)c2ccccc2C(=O)c2ccccc21,/,/,/,46,?,.
COCCNC(=O)C(c1ccncc1)N(C(=O)c1sc(C)nc1C)c1cccc(C)c1 (centres undefined),.,.,.,.,.,.
COc1ccccc1CNC(=O)c1ccccc1NS(C)(=O)=O,.,.,.,.,.,.
COc1ccc(-c2cc(C(F)(F)F)c3c(N)c(C(=O)NCCSC)sc3n2)cc1,.,.,.,.,.,.
COc1cccc(CNC(=O)COC(=O)c2cccc(S(=O)(=O)N3CCCC3)c2)c1,/,/,/,.,.,.
N/C(=N\NS(=O)(=O)c1ccc(Cl)cc1)c1ccccn1,.,41,.,.,.,.
Cc1cccc(C)c1NC(=O)CN(C)CC(=O)N1CC(=O)Nc2ccccc21,.,.,/,.,.,.
Cc1occc1C(=O)N/N=C/c1ccc(-c2ccccc2)cc1,.,.,/,.,.,.
COCc1c(Br)c(C)[nH]c(=O)c1C#N,.,.,+,.,.,.
Cc1c(Br)c(C(=O)N2CCc3ccccc32)nn1C,.,.,.,.,.,.
CCCC(=O)n1nc(-c2cccnc2)nc1NCc1ccccc1,/,/,/,.,.,.
O=C(c1ccc(Cl)c(Cl)c1)N1CCOCC1,.,.,.,.,.,.
N#Cc1ccc(CSc2nnc(-c3ccccc3)n2Cc2ccco2)cc1,/,.,.,.,+,.
COc1ccc(Cl)cc1-c1nc(SCC(=O)NC(C)C(C)C)n[nH]1 (centres undefined),.,.,.,.,.,.
SMILES,T cell modulator,GRK2 inh,Rce1 inh,SKN-1 inh,Myeloid diff 2,Rin1-Abl PPI inh
Fc1cc(Br)ccc1COc1ccc(-c2nnco2)cc1,.,.,.,49,.,.
COc1ccc(Br)cc1CN(C)CC(=O)NCc1ccc(F)cc1,.,.,.,.,+,.
Cc1c2c(cc3c1[nH]c1ccccc13)C=NCC2,/,/,/,.,+,.
Cn1nc(-c2ccc(Cl)cc2)c2cc(C(=O)NCCCN3CCCC3)sc21,.,.,.,.,+,.
Cc1cc(C)c(S(C)(=O)=O)c(=O)[nH]1,.,.,.,.,.,.
Cc1[nH][nH]c(=O)c1C(c1ccc(-c2ccc(F)cc2)o1)c1c(C)[nH][nH]c1=O,.,.,.,.,.,.
CN(N=O)c1ccc(CC2CCc3ccccc32)cc1 (centres undefined),/,/,/,44,.,.
COC(=O)c1cc(-c2cccc(OC)c2)n[nH]1,.,.,.,37.1,.,.
COC(=O)CSc1nnc(SCc2ccc(OC)cc2)s1,.,.,.,39,.,.
O=C(Nc1ccccc1N1CCCC1)c1ccco1,.,.,/,.,.,.
O=C(NNS(=O)(=O)c1ccccc1[N+](=O)[O-])c1ccccc1Cl,.,.,.,.,+,.
CCc1nnc(NC(=O)CC(C)c2ccccc2)s1 (centres undefined),.,.,.,36,.,.
CC(=O)c1c(C)nn(CC(=O)NC2CCCN(Cc3ccc(CC(C)C)cc3)C2)c1C (centres undefined),.,.,.,.,.,.
COC(=O)c1ccc(NS(=O)(=O)c2cc3c4c(c2)CCC(=O)N4CCC3)cc1,.,.,.,.,.,.
Cc1ccc(S(=O)(=O)N2CCCN(c3nc4cc(C)ccc4cc3C#N)CC2)cc1,.,.,.,.,+,.
O=Cc1nc(-c2ccc(Cl)cc2)n2ccccc12,.,.,.,.,.,.
Cc1cc2nc3c(=O)n(C4CCCCC4)c(=O)[nH]c3nc2cc1N,/,/,/,.,.,.
CCC(C)NCC(=O)Nc1ccc(-c2nc3cc(NC(=O)CNC(C)CC)ccc3o2)cc1 (centres undefined),.,.,/,.,+,.
Cc1ccc(Nc2nc(CSc3n[nH]c(N)n3)cs2)cc1,.,.,.,.,.,.
O=C(c1ccc2ncsc2c1)N1CCN(c2cccc(C(F)(F)F)c2)CC1,/,/,/,.,+,.
CCN(CC(=O)Nc1ccc(NC(C)=O)cc1)C(=O)C1(c2ccccc2)CC1,.,.,/,.,.,.
c1ccc(-c2ccc(-c3nc(-c4ccccn4)no3)cc2)cc1,.,.,.,63,.,.
O=c1[nH]c(=S)[nH]c2c1[C@H](C1CC1)O[C@H](CCc1ccccc1)C2,/,/,/,.,.,/
Cc1cc(C)c2c(c1)-c1cc(C)nn1C(c1ccc3c(c1)OCO3)N2 (centres undefined),.,.,+,.,.,.
COc1ccc(N2CCCn3c2nc2c3c(=O)n(Cc3ccc(C)cc3)c(=O)n2C)c(OC)c1,.,.,.,.,.,.
SMILES,T cell modulator,GRK2 inh,Rce1 inh,SKN-1 inh,Myeloid diff 2,Rin1-Abl PPI inh
CSc1ccc(C(=O)C2CCCN(C(=O)c3cccnc3SC)C2)cc1 (centres undefined),.,.,+,.,.,.
C[C@@H]1[C@@H](Sc2ccccc2)CC(=O)O[C@@H]1c1ccc(-c2ccccc2)cc1,.,.,.,.,?,.
CCn1cc(/C=C(\NC(=O)c2ccccc2F)C(=O)N2CCCC2)c2ccccc21,.,.,+,.,.,.
CCCCCc1cc(=O)oc2c(C(CCN3CCCCC3)c3ccc4c(c3)OCO4)c(OC)cc(OC)c12 (centres undefined),.,.,.,.,+,.
O=C(/C=C/[C@H]1O[C@@H](n2ccc(=O)[nH]c2=O)[C@H](O)[C@@H]1O)N1CCN(Cc2ccc(F)cc2)CC1,/,/,/,.,.,.
COc1ccc(N2CCN(CC(=O)Nc3ccc(C)cc3Br)CC2)cc1,/,/,/,.,.,.
O=C(c1ccccc1)c1ccc(NCCCn2ccnc2)c([N+](=O)[O-])c1,.,.,.,.,.,.
